# Activity calls are given as the source filed them. The rule behind the calls is not given here.
# How the values were obtained:
# Escherichia coli [1] = test: Antimicrobial activity against Escherichia coli NCIM 2065 at 1000 ug/disk after 24 hrs by disk diffusion method; assay type: functional; conditions: NCIM 2065, 24 h, read-out: DIZ
# Summary of the method: (§1)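 Disc diffusion on Mueller–Hinton agar. 100 µl of bacterial suspension at 10⁸ CFU/ml is spread on the plate. Discs carry test compounds at two loadings, dissolved in DMSO; DMSO alone serves as negative control. Ofloxacin disc is the positive reference. Plates are incubated at 37 °C for 24 h, and the inhibition zone diameter is measured.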
# Escherichia coli [2] = test: Antimicrobial activity against Escherichia coli NCIM 2065 at 500 ug/disk after 24 hrs by disk diffusion method; assay type: functional; conditions: NCIM 2065, 24 h, read-out: DIZ; summary of the method: as §1
# Bacillus subtilis = test: Antimicrobial activity against Bacillus subtilis NCIM 2063 at 500 ug/disk after 24 hrs by disk diffusion method; assay type: functional; conditions: NCIM 2063, 24 h, read-out: DIZ; summary of the method: as §1
# Bacillus cereus [3] = test: Antimicrobial activity against Bacillus cereus NCIM 2155 at 500 ug/disk after 24 hrs by disk diffusion method; assay type: functional; conditions: NCIM 2155, 24 h, read-out: DIZ; summary of the method: as §1
# Bacillus cereus [4] = test: Antimicrobial activity against Bacillus cereus NCIM 2155 at 1000 ug/disk after 24 hrs by disk diffusion method; assay type: functional; conditions: NCIM 2155, 24 h, read-out: DIZ; summary of the method: as §1
# Aliivibrio fischeri [5] = test: Antimicrobial activity against Vibrio fischeri NCIM 2154 at 500 ug/disk after 24 hrs by disk diffusion method; assay type: functional; conditions: NCIM 2154, 24 h, read-out: DIZ
# Summary of the method: (§2)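 Disc diffusion. 100 µl of bacterial suspension at 10⁸ CFU/ml was spread on Mueller–Hinton agar. Discs loaded with test compound dissolved in DMSO were placed on the lawn, with a DMSO-only disc as negative control. Plates were incubated at 37 °C for 24 h, and the inhibition zone diameter was measured.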
# Aliivibrio fischeri [6] = test: Antimicrobial activity against Vibrio fischeri NCIM 2154 at 1000 ug/disk after 24 hrs by disk diffusion method; assay type: functional; conditions: NCIM 2154, 24 h, read-out: DIZ; summary of the method: as §2
# [7] = tested on: Rhodococcus corynebacterioides; test: Antimicrobial activity against Corynebacterium rubrum NCIM 2252 at 500 ug/disk after 24 hrs by disk diffusion method; assay type: functional; conditions: Rhodococcoides corynebacterioides, NCIM 2252, 24 h; read-out: DIZ; summary of the method: as §1
# Salmonella typhimurium = test: Antimicrobial activity against Salmonella Typhimurium NCIM 2501 at 1000 ug/disk after 24 hrs by disk diffusion method; assay type: functional, Salmonella enterica subsp. enterica serovar Typhimurium; conditions: Salmonella enterica, NCIM 2501, 24 h; read-out: DIZ; summary of the method: as §2
# [8] = tested on: Rhodococcus corynebacterioides; test: Antimicrobial activity against Corynebacterium rubrum NCIM 2252 at 1000 ug/disk after 24 hrs by disk diffusion method; assay type: functional; conditions: Rhodococcoides corynebacterioides, NCIM 2252, 24 h; read-out: DIZ; summary of the method: as §1
# Staphylococcus = test: Antimicrobial activity against Staphylococcus albus NCIM 2178 at 1000 ug/disk after 24 hrs by disk diffusion method; assay type: functional; conditions: NCIM 2178, 24 h, read-out: DIZ; summary of the method: as §2
# Proteus vulgaris [9] = test: Antimicrobial activity against Proteus vulgaris NCIM 2027 at 500 ug/disk after 24 hrs by disk diffusion method; assay type: functional; conditions: NCIM 2027, 24 h, read-out: DIZ; summary of the method: as §1
# Proteus vulgaris [10] = test: Antimicrobial activity against Proteus vulgaris NCIM 2027 at 1000 ug/disk after 24 hrs by disk diffusion method; assay type: functional; conditions: NCIM 2027, 24 h, read-out: DIZ; summary of the method: as §1
# Aspergillus flavus [11] = test: Antimicrobial activity against Aspergillus flavus NCIM 902 at 500 ug/disk after 72 hrs by disk diffusion method; assay type: functional; conditions: NCIM 902, 72 h, read-out: DIZ
# Summary of the method: (§3)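 Disc diffusion on Sabouraud's dextrose agar. 100 µl of fungal suspension at 10⁶ CFU/ml is spread on the plate. Discs carry test compounds at two loadings in DMSO; DMSO alone is the negative control. Clotrimazole disc is the positive reference. Plates are incubated at 27 °C for 72 h, and the zone of inhibition diameter is measured.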
# Aspergillus flavus [12] = test: Antimicrobial activity against Aspergillus flavus NCIM 902 at 1000 ug/disk after 72 hrs by disk diffusion method; assay type: functional; conditions: NCIM 902, 72 h, read-out: DIZ; summary of the method: as §3
# Rhodotorula mucilaginosa [13] = test: Antimicrobial activity against Rhodotorula rubra NCIM 3174 at 500 ug/disk after 72 hrs by disk diffusion method; assay type: functional; conditions: NCIM 3174, 72 h, read-out: DIZ
# Summary of the method: (§4)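 Fungal disc diffusion. 100 µl of suspension at 10⁶ CFU/ml was spread on Sabouraud's dextrose agar. Discs carrying test compound in DMSO were applied, with a DMSO-only disc as negative control. Plates were incubated at 27 °C for 72 h, and the zone of inhibition diameter was measured.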
# Rhodotorula mucilaginosa [14] = test: Antimicrobial activity against Rhodotorula rubra NCIM 3174 at 1000 ug/disk after 72 hrs by disk diffusion method; assay type: functional; conditions: NCIM 3174, 72 h, read-out: DIZ; summary of the method: as §4
# Aspergillus fumigatus = test: Antimicrobial activity against Aspergillus fumigatus NCIM 902 at 1000 ug/disk after 72 hrs by disk diffusion method; assay type: functional; summary of the method: as §3
# Aspergillus parasiticus [15] = test: Antimicrobial activity against Aspergillus parasiticus NCIM 904 at 500 ug/disk after 72 hrs by disk diffusion method; assay type: functional; conditions: NCIM 904, 72 h, read-out: DIZ; summary of the method: as §3
# Penicillium chrysogenum [16] = test: Antimicrobial activity against Penicillium chrysogenum NCIM 707 at 500 ug/disk after 72 hrs by disk diffusion method; assay type: functional; summary of the method: as §3
# Penicillium chrysogenum [17] = test: Antimicrobial activity against Penicillium chrysogenum NCIM 707 at 1000 ug/disk after 72 hrs by disk diffusion method; assay type: functional; conditions: NCIM 707, 72 h, read-out: DIZ; summary of the method: as §3
# Lipomyces lipofer = test: Antimicrobial activity against Lipomyces lipofer NCIM 3252 at 500 ug/disk after 72 hrs by disk diffusion method; assay type: functional; conditions: NCIM 3252, 72 h, read-out: DIZ; summary of the method: as §3
# Klebsiella aerogenes [18] = test: Antimicrobial activity against Klebsiella aerogenes NCIM 2239 at 1000 ug/disk after 24 hrs by disk diffusion method; assay type: functional; conditions: NCIM 2239, 24 h, read-out: DIZ; summary of the method: as §1
# Klebsiella aerogenes [19] = test: Antimicrobial activity against Klebsiella aerogenes NCIM 2239 at 500 ug/disk after 24 hrs by disk diffusion method; assay type: functional; conditions: NCIM 2239, 24 h, read-out: DIZ; summary of the method: as §1
# Pseudomonas aeruginosa [20] = test: Antimicrobial activity against Pseudomonas aeruginosa NCIM 2200 at 1000 ug/disk after 24 hrs by disk diffusion method; assay type: functional; conditions: NCIM 2200, 24 h, read-out: DIZ; summary of the method: as §1
# Pseudomonas aeruginosa [21] = test: Antimicrobial activity against Pseudomonas aeruginosa NCIM 2200 at 500 ug/disk after 24 hrs by disk diffusion method; assay type: functional; conditions: NCIM 2200, 24 h, read-out: DIZ; summary of the method: as §2
# Aspergillus flavus [22] = test: Antimicrobial activity against Aspergillus flavus NCIM 902 after 72 hrs by serial dilution method; assay type: functional; conditions: NCIM 535, 72 h, in the assay text read “NCIM 535” for “NCIM 902”
# Summary of the method: (§5)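 MIC by broth dilution in Sabouraud's dextrose broth, only for fungi sensitive in disc diffusion. Two-fold serial dilutions of compounds are made in 1 ml broth per tube, range 3.9 to 1000. Inoculated tubes are incubated at 27 °C for 72 h.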
# Aspergillus parasiticus [23] = test: Antimicrobial activity against Aspergillus parasiticus NCIM 904 after 72 hrs by serial dilution method; assay type: functional; conditions: NCIM 904, 72 h; summary of the method: as §5
# Trichoderma viride [24] = test: Antimicrobial activity against Trichoderma viride NCIM 1195 after 72 hrs by serial dilution method; assay type: functional; conditions: NCIM 1195, 72 h
# Summary of the method: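 MIC by broth dilution in Sabouraud's dextrose broth, run only on fungi found sensitive in the disc assay. Twofold serial dilutions were made in 1 ml broth per tube, covering 3.9 to 1000. Inoculated tubes were incubated at 27 °C for 72 h.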
# Trichoderma viride [25] = test: Antimicrobial activity against Trichoderma viride NCIM 1195 at 500 ug/disk after 72 hrs by disk diffusion method; assay type: functional; conditions: NCIM 1195, 72 h, read-out: DIZ; summary of the method: as §4
# Trichoderma viride [26] = test: Antimicrobial activity against Trichoderma viride NCIM 1195 at 1000 ug/disk after 72 hrs by disk diffusion method; assay type: functional; conditions: NCIM 1195, 72 h, read-out: DIZ; summary of the method: as §4
# Escherichia coli [27] = test: Antimicrobial activity against Escherichia coli NCIM 2065 after 24 hrs by serial dilution method; assay type: functional; conditions: NCIM 2065, 24 h
# Summary of the method: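 Broth dilution MIC in nutrient broth, run only for organisms found sensitive in disc diffusion. Compounds are two-fold serially diluted in 1 ml sterile broth per tube, spanning 3.9 to 1000. Inoculated tubes are incubated at 37 °C for 24 h.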
Structure (SMILES),zone of inhibition at 1000 µg/disc (Escherichia coli [1]),zone of inhibition at 500 µg/disc (Escherichia coli [2]),zone of inhibition at 500 µg/disc (Bacillus subtilis),zone of inhibition at 500 µg/disc (Bacillus cereus [3]),zone of inhibition at 1000 µg/disc (Bacillus cereus [4]),zone of inhibition at 500 µg/disc (Aliivibrio fischeri [5]),zone of inhibition at 1000 µg/disc (Aliivibrio fischeri [6]),zone of inhibition at 500 µg/disc [7],zone of inhibition at 1000 µg/disc (Salmonella typhimurium),zone of inhibition at 1000 µg/disc [8],zone of inhibition at 1000 µg/disc (Staphylococcus),zone of inhibition at 500 µg/disc (Proteus vulgaris [9]),zone of inhibition at 1000 µg/disc (Proteus vulgaris [10]),zone of inhibition at 500 µg/disc (Aspergillus flavus [11]),zone of inhibition at 1000 µg/disc (Aspergillus flavus [12]),zone of inhibition at 500 µg/disc (Rhodotorula mucilaginosa [13]),zone of inhibition at 1000 µg/disc (Rhodotorula mucilaginosa [14]),zone of inhibition at 500 µg/disc (Aspergillus parasiticus [15]),zone of inhibition at 1000 µg/disc (Penicillium chrysogenum [17]),zone of inhibition at 500 µg/disc (Lipomyces lipofer),other results
CC1(C)CC(=O)C2=C(C1)Nc1c(ccc3ccccc13)C2c1cccc([N+](=O)[O-])c1 (centres undefined),15 mm,10 mm,9 mm,10 mm,13 mm,7 mm,10 mm,8 mm,13 mm,9 mm,9 mm,7 mm,9 mm,9 mm,13 mm,10 mm,15 mm,10 mm,11 mm,8 mm,"zone of inhibition at 1000 µg/disc (Aspergillus fumigatus; NCIM 902, 72 h, read-out: DIZ): 10 mm; zone of inhibition at 500 µg/disc (Penicillium chrysogenum [16]; NCIM 707, 72 h, read-out: DIZ): 8 mm; zone of inhibition at 1000 µg/disc (Klebsiella aerogenes [18]): 11 mm; zone of inhibition at 500 µg/disc (Klebsiella aerogenes [19]): 8 mm; zone of inhibition at 1000 µg/disc (Pseudomonas aeruginosa [20]): 8 mm; zone of inhibition at 500 µg/disc (Pseudomonas aeruginosa [21]): 7 mm; MIC (Aspergillus flavus [22]): 15.6 µg/mL; MIC (Aspergillus parasiticus [23]): 3.9 µg/mL; MIC (Trichoderma viride [24]): 31.2 µg/mL; zone of inhibition at 500 µg/disc (Trichoderma viride [25]): 10 mm; zone of inhibition at 1000 µg/disc (Trichoderma viride [26]): 12 mm; MIC (Escherichia coli [27]): 3.9 µg/mL"
CC1(C)CC(=O)C2=C(C1)Nc1c(ccc3ccccc13)C2c1ccc(O)cc1 (centres undefined),12 mm,7 mm,7 mm,9 mm,11 mm,7 mm,9 mm,7 mm,11 mm,10 mm,8 mm,7 mm,9 mm,9 mm,12 mm,21 mm,23 mm,12 mm,9 mm,7 mm,diameter of the inhibition zone (DIZ) (Aspergillus fumigatus): inactive; diameter of the inhibition zone (DIZ) (Penicillium chrysogenum [16]): inactive; zone of inhibition at 1000 µg/disc (Klebsiella aerogenes [18]): 12 mm; zone of inhibition at 500 µg/disc (Klebsiella aerogenes [19]): 9 mm; zone of inhibition at 1000 µg/disc (Pseudomonas aeruginosa [20]): 9 mm; zone of inhibition at 500 µg/disc (Pseudomonas aeruginosa [21]): 7 mm; MIC (Aspergillus flavus [22]): 31.2 µg/mL; MIC (Aspergillus parasiticus [23]): 7.8 µg/mL; MIC (Trichoderma viride [24]): 31.2 µg/mL; zone of inhibition at 500 µg/disc (Trichoderma viride [25]): 10 mm; zone of inhibition at 1000 µg/disc (Trichoderma viride [26]): 12 mm; MIC (Escherichia coli [27]): 31.2 µg/mL

# From ChEMBL document CHEMBL1138564, “Microwave-induced synthesis and anti-microbial activities of 7,10,11,12-tetrahydrobenzo[c]acridin-8(9H)-one derivatives” (2009)
